From ChEMBL document CHEMBL1122622, “Carbocyclic analogues of xylofuranosylpurine nucleosides. Synthesis and antitumor activity” (J Med Chem, 1984) come the findings set out here.

In assay [1] the test system is Mus musculus. As to the kind of experiment: Compound was evaluated for the in vivo antitumor activity against p388 leukemia cells after injecting the compound intraperitoneally at a dose of 5 mg/kg in mice. It counts as functional. The conditions noted are these: route intraperitoneal. An outline of the steps: (§1)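 BDF1 male mice, eight per group, implanted ip with 10⁶ P388 leukemia cells. Drug given ip in 0.5 mL saline. Schedules varied between groups; the 100 mg/kg/day regimen was dosed qd 1-9.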

Assay [2] deals with Mus musculus. As to the kind of experiment: Compound was evaluated for the in vivo antitumor activity against P388 leukemia cells after injecting the compound intraperitoneally at a dose of 2 mg/kg in mice (treatment schedule 1-9 days). As to conditions: route intraperitoneal. The class given is functional. The procedure, abridged:
as §1

Assay [3] concerns Mus musculus. As to the kind of experiment: Compound was evaluated for the in vivo antitumor activity against P388 leukemia cells after injecting the compound intraperitoneally at a dose of 1 mg/kg in mice. It counts as functional. The conditions noted are these: route intraperitoneal. An outline of the steps: as §1
Assay [4] has as its system Mus musculus. As to the kind of experiment: Compound was evaluated for the in vivo antitumor activity against P388 leukemia cells after injecting the compound intraperitoneally at a dose of 50 mg/kg in mice. The class given is functional. The conditions noted are these: route intraperitoneal. The procedure, abridged:
as §1

Assay [5] relates to Mus musculus. As to the kind of experiment: (§2) Compound was evaluated for the in vivo antitumor activity against P388 leukemia cells after injecting the compound intraperitoneally at a dose of 5 mg/kg in mice. It counts as functional. The conditions noted are these: route intraperitoneal. An outline of the steps:
as §1

The test system of assay [6] is Mus musculus. The assay is described as §2. The class given is functional. As to conditions: route intraperitoneal. An outline of the steps:
as §1
This is another data set of the same source.

Assay [7] relates to Mus musculus. As to the kind of experiment: Compound was evaluated for the in vivo antitumor activity against p388 leukemia cells after injecting the compound intraperitoneally at a dose of 2 mg/kg in mice. The class given is functional. The conditions noted are these: route intraperitoneal. An outline of the steps:
as §1

Assay [8] is filed under the species Mus musculus. As to the kind of experiment: Effective dose by 50% was evaluated. It counts as functional. The procedure, abridged:
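P388 mouse lymphoid leukemia cells were grown in culture in the presence of the compound, and the concentration giving 50% effect on growth was taken as the ED₅₀.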

Assay [9] concerns the target Adenosine deaminase (Bos taurus) (UniProt P56658). As to the kind of experiment: Compound was evaluated for competitive inhibition of adenosine deaminase and expressed as Ki.

Adenosine deaminase (Bos taurus), sequence (P56658 whole entry, looked up): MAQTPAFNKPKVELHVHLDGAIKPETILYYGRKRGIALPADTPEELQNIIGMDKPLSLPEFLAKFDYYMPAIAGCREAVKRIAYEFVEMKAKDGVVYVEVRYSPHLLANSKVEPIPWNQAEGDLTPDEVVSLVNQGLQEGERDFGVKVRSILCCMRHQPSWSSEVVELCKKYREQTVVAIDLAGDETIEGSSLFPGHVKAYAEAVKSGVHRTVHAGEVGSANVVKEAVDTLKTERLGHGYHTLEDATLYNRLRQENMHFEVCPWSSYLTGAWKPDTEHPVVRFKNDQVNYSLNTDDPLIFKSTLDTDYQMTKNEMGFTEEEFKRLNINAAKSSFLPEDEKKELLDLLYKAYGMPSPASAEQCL

One may read the T/C as the result in the treated group divided by that in the control group, in per cent. As to `Nc1ncnc2c1nnn2C1CC(CO)C(O)C1O` (configuration not stated), the T/C was 173% in [1]; 128% in assay [3]; 226% in [4]; 175% in assay [5]; 149% in assay [7]. The Survival time turned out to be 16.1 days in [2]; 13.9 days in assay [3]; 19.5 days in [4]; 17.9 days in [5]; 18.4 days in assay [6].
The term Ki denotes a dissociation constant, usually derived from enzyme kinetics or from competition with a known ligand. In turn, `Nc1ncnc2c1ncn2[C@@H]1C[C@H](CO)[C@@H](O)[C@H]1O` [ARISTEROMYCIN] returned an ED50 in [8] of 67 µM. Moreover, the inhibition constant (Ki) in assay [9] came to 9.9 µM.
